From ChEMBL document CHEMBL1649147, “Antistaphylococcal activity of dihydrophthalazine antifolates, a family of novel antibacterial drugs” (2009) come the findings set out here.

≈ marks a conversion by molar mass, not a printed value.

One assay has as its system Staphylococcus aureus. The assay is described as follows: Antibacterial activity against Staphylococcus aureus ATCC 29213 assessed as change in MIC by agar odilution method after serial passages in presence of antibiotic relative to control. It is filed as functional, ATCC29213.
Details: not given
The gist of the method: (§1)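 Serial passage under drug. Inoculum was ~1 × 10^6 CFU/ml from overnight MHA growth, in 1 ml MHB at 35°C for 24 h. Drug ranged from 4 log2 steps above to 3 log2 steps below the MIC. […] MIC change is given as log2 steps.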
On to `COc1ncc(C2c3ccccc3C=NN2C(=O)/C=C/c2cc(Cc3cnc(N)nc3N)cc(OC)c2OC)cn1` (configuration not stated), for which the “fold change (FC)” value worked out at 8.

The subject of another assay is Staphylococcus epidermidis. The assay is described as follows: Antibacterial activity against methicillin-resistant, vancomycin-intermediate coagulase-negative Staphylococcus epidermidis 225 by agar dilution method. It is filed as functional.
Details: not given
The gist of the method: (§2)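 Agar dilution on Mueller-Hinton agar per CLSI guidelines. S. aureus ATCC 29213 and E. faecalis ATCC 29212 were run with each set, and test MICs were accepted only when the control strains fell within acceptable ranges.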
Usually MIC stands for the smallest concentration in the dilution series that meets the test's criterion for growth inhibition. Read a high MIC as a less susceptible organism. Compound `COc1ncc(C2c3ccccc3C=NN2C(=O)/C=C/c2cc(Cc3cnc(N)nc3N)cc(OC)c2OC)cn1` (configuration not stated) yielded an MIC of 0.25 mg/L (≈ 0.452 µM).

For the next assay, the system named is Staphylococcus aureus. Kind of assay: Antibacterial activity against methicillin-susceptible Staphylococcus aureus by agar dilution method. It is filed as functional.
Details: not given
The gist of the method:
as §2
One may read the MIC50 as the lowest concentration that inhibits either 50% of growth or 50% of the strains tested, depending on the study. A higher MIC50 goes with weaker potency. The MIC90 is the lowest concentration that inhibits either 90% of growth or 90% of the strains tested, depending on the study. A lower MIC90 goes with higher susceptibility. As to `COc1ncc(C2c3ccccc3C=NN2C(=O)/C=C/c2cc(Cc3cnc(N)nc3N)cc(OC)c2OC)cn1` (configuration not stated), the MIC50 came to 0.03 mg/L (≈ 0.0543 µM) and the MIC90 is 0.25 mg/L (≈ 0.452 µM).

A further assay relates to Staphylococcus aureus. Kind of assay: Antibacterial activity against Staphylococcus aureus 505 assessed as change in MIC by agar dilution method after serial passages in presence of antibiotic relative to control. It is filed as functional.
Details: not given
The gist of the method:
as §1
In general terms: In agar dilution, organisms are placed on agar that contains the substance at set levels.
In the case of `COc1ncc(C2c3ccccc3C=NN2C(=O)/C=C/c2cc(Cc3cnc(N)nc3N)cc(OC)c2OC)cn1` (configuration not stated), the “fold change (FC)” value was 6.

The next assay relates to Staphylococcus epidermidis. Kind of assay: Antibacterial activity against coagulase-negative Staphylococcus epidermidis 197 assessed as change in MIC by agar dilution method after serial passages in presence of antibiotic relative to control. The assay is classed as functional.
Details: not given
The gist of the method: as §1
As to `COc1ncc(C2c3ccccc3C=NN2C(=O)/C=C/c2cc(Cc3cnc(N)nc3N)cc(OC)c2OC)cn1` (configuration not stated), the “fold change (FC)” value amounted to 5.

A further assay deals with Staphylococcus aureus. The assay is described as follows: Antibacterial activity against Tmp-resistant Staphylococcus aureus by agar dilution method. It is filed as functional.
Details: not given
The gist of the method: (§3)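 MICs by agar dilution on Mueller-Hinton agar following CLSI guidelines. S. aureus ATCC 29213 and E. faecalis ATCC 29212 were run as quality controls with each set, and test-strain MICs were kept only if control MICs fell within acceptable ranges.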
As to `COc1ncc(C2c3ccccc3C=NN2C(=O)/C=C/c2cc(Cc3cnc(N)nc3N)cc(OC)c2OC)cn1` (configuration not stated), the MIC50 was found to be 0.25 mg/L (≈ 0.452 µM) and the MIC90 stood at 0.5 mg/L (≈ 0.905 µM).

The test system of another assay is Staphylococcus epidermidis. Kind of assay: Antibacterial activity against coagulase-negative Staphylococcus epidermidis 057 assessed as change in MIC by agar dilution method after serial passages in presence of antibiotic relative to control. The assay is classed as functional.
Details: not given
In short, it runs like this:
as §1
On to `COc1ncc(C2c3ccccc3C=NN2C(=O)/C=C/c2cc(Cc3cnc(N)nc3N)cc(OC)c2OC)cn1` (configuration not stated), for which the “fold change (FC)” value is reported as 4.

Another assay has as its system Staphylococcus epidermidis. Kind of assay: Antibacterial activity against methicillin-resistant coagulase-negative Staphylococcus epidermidis 074 by broth macrodilution method. The assay is classed as functional.
Details: not given
Turning to `COc1ncc(C2c3ccccc3C=NN2C(=O)/C=C/c2cc(Cc3cnc(N)nc3N)cc(OC)c2OC)cn1` (configuration not stated), the MIC is 0.06 mg/L (≈ 0.109 µM).

In a further assay the test system is coagulase-negative staphylococci. Kind of assay: Antibacterial activity against Tmp-resistant coagulase-negative staphylococci by agar dilution method.
Details: not given
As to `COc1ncc(C2c3ccccc3C=NN2C(=O)/C=C/c2cc(Cc3cnc(N)nc3N)cc(OC)c2OC)cn1` (configuration not stated), the MIC50 came out at 0.125 mg/L (≈ 0.226 µM) and the MIC90 was 0.5 mg/L (≈ 0.905 µM).

Another assay deals with Staphylococcus aureus. Kind of assay: Antibacterial activity against Staphylococcus aureus 145 assessed as change in MIC by agar dilution method after serial passages in presence of antibiotic relative to control. It is filed as functional.
Details: not given
In short, it runs like this: as §1
Consider `COc1ncc(C2c3ccccc3C=NN2C(=O)/C=C/c2cc(Cc3cnc(N)nc3N)cc(OC)c2OC)cn1` (configuration not stated), for which the “fold change (FC)” value amounted to 9.

For another assay, the system named is Staphylococcus epidermidis. Kind of assay: Antibacterial activity against coagulase-negative Staphylococcus epidermidis 051 assessed as change in MIC by agar dilution method after serial passages in the absence of antibiotic relative to control. It is filed as functional.
Details: not given
The gist of the method:
(§4)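 After drug-selective serial passage, selected clones were passaged 10 times in antibiotic-free MHB. MICs were then redetermined, and the change is expressed as log2 dilution steps.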
Turning to `COc1ncc(C2c3ccccc3C=NN2C(=O)/C=C/c2cc(Cc3cnc(N)nc3N)cc(OC)c2OC)cn1` (configuration not stated), the “fold change (FC)” value is -2.

For another assay, the system named is Staphylococcus epidermidis. Kind of assay: Antibacterial activity against coagulase-negative Staphylococcus epidermidis 051 assessed as change in MIC by agar dilution method after serial passages in presence of antibiotic relative to control. It is filed as functional.
Details: not given
The gist of the method:
as §1
Take `COc1ncc(C2c3ccccc3C=NN2C(=O)/C=C/c2cc(Cc3cnc(N)nc3N)cc(OC)c2OC)cn1` (configuration not stated): the “fold change (FC)” value stood at 8.

A further assay has as its system Staphylococcus epidermidis. Kind of assay: Antibacterial activity against methicillin-susceptible coagulase-negative Staphylococcus epidermidis 051 by broth macrodilution method. The assay is classed as functional.
Details: not given
Compound `COc1ncc(C2c3ccccc3C=NN2C(=O)/C=C/c2cc(Cc3cnc(N)nc3N)cc(OC)c2OC)cn1` (configuration not stated) came in with an MIC of 0.125 mg/L (≈ 0.226 µM).

The next assay has as its system Staphylococcus aureus. Kind of assay: Antibacterial activity against methicillin-susceptible Staphylococcus aureus ATCC 29213 by broth macrodilution method. The assay is classed as functional. The conditions noted are these: ATCC29213.
`COc1ncc(C2c3ccccc3C=NN2C(=O)/C=C/c2cc(Cc3cnc(N)nc3N)cc(OC)c2OC)cn1` (configuration not stated) yielded an MIC of 0.03 mg/L (≈ 0.0543 µM).

The test system of a further assay is Staphylococcus epidermidis. The assay is described as follows: Antibacterial activity against coagulase-negative Staphylococcus epidermidis 345 assessed as change in MIC by agar dilution method after serial passages in presence of antibiotic relative to control. The assay is classed as functional.
Details: not given
In short, it runs like this:
as §1
In the case of `COc1ncc(C2c3ccccc3C=NN2C(=O)/C=C/c2cc(Cc3cnc(N)nc3N)cc(OC)c2OC)cn1` (configuration not stated), the “fold change (FC)” value stood at 7.

For the next assay, the system named is Staphylococcus aureus. Kind of assay: Antibacterial activity against Staphylococcus aureus 145.
Details: not given
For `COc1ncc(C2c3ccccc3C=NN2C(=O)/C=C/c2cc(Cc3cnc(N)nc3N)cc(OC)c2OC)cn1` (configuration not stated), it took 0.5 mg/L (≈ 0.905 µM) to inhibit growth (MIC).

The next assay concerns Staphylococcus epidermidis. Kind of assay: Antibacterial activity against coagulase-negative Staphylococcus epidermidis 225 assessed as change in MIC by agar dilution method after serial passages in the absence of antibiotic relative to control. The assay is classed as functional.
Details: not given
In short, it runs like this:
as §4
As to `COc1ncc(C2c3ccccc3C=NN2C(=O)/C=C/c2cc(Cc3cnc(N)nc3N)cc(OC)c2OC)cn1` (configuration not stated), the “fold change (FC)” value was -4.

A further assay relates to Staphylococcus epidermidis. The assay is described as follows: Antibacterial activity against coagulase-negative Staphylococcus epidermidis 345 by agar dilution method.
Details: not given
It is filed as functional. In short, it runs like this: as §3
For `COc1ncc(C2c3ccccc3C=NN2C(=O)/C=C/c2cc(Cc3cnc(N)nc3N)cc(OC)c2OC)cn1` (configuration not stated), the MIC was 0.125 mg/L (≈ 0.226 µM).

For the next assay, the system named is Staphylococcus epidermidis. Kind of assay: Antibacterial activity against coagulase-negative Staphylococcus epidermidis 345 assessed as change in MIC by agar dilution method after serial passages in the absence of antibiotic relative to control. The assay is classed as functional.
Details: not given
In short, it runs like this: as §4
Turning to `COc1ncc(C2c3ccccc3C=NN2C(=O)/C=C/c2cc(Cc3cnc(N)nc3N)cc(OC)c2OC)cn1` (configuration not stated), the “fold change (FC)” value is recorded as -3.
